≈ marks a conversion by molar mass, not a printed value.

Common to all, as to type: functional
For assay [1], the system named is Trichophyton tonsurans. Description: Antifungal activity against Trichophyton tonsurans after 7 days. The settings on record: 168 h. An outline of the steps:
(§1)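 Fungal strains were taken from Sabouraud medium into nutrient broth and grown 3–5 days at 25 °C. They were vortexed 4–5 min with sterile beads, and the suspensions were adjusted to absorbance 0.5 at 500 nm. Eight serial dilutions were made in microplates, and all wells except the positive control received standardized inoculum. MIC was the lowest concentration giving no visible growth.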

The subject of assay [2] is Klebsiella pneumoniae. As to the kind of experiment: Antibacterial activity against Klebsiella pneumoniae after 24 hrs by micro-broth dilution technique. An outline of the steps:
(§2)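 Mueller-Hinton broth microdilution. Test compounds were serially diluted two-fold in DMSO. The inoculum was grown in broth overnight at 37 °C, then diluted to a final 10⁵ cfu/ml in the tray. Trays were covered and incubated at 37 °C for about 24 h. MIC was the lowest concentration inhibiting visible growth.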
(In general: Dilution methods test growth across graded concentrations, often in twofold steps.)

In assay [3] the test system is Microsporum. Description: Antifungal activity against Microsporum gypseum after 7 days. Particulars: 168 h. An outline of the steps:
as §1

In assay [4] the test system is Pseudomonas aeruginosa. As to the kind of experiment: Antibacterial activity against Pseudomonas aeruginosa after 24 hrs by micro-broth dilution technique. An outline of the steps: as §2
Assay [5] deals with Staphylococcus aureus. As to the kind of experiment: Antibacterial activity against Staphylococcus aureus after 24 hrs by micro-broth dilution technique. An outline of the steps: as §2
Assay [6] has as its system Escherichia coli. Description: Antibacterial activity against Escherichia coli after 24 hrs by micro-broth dilution technique. An outline of the steps:
as §2

For the molecule `Nc1nc(-c2cccc([N+](=O)[O-])c2)cc(-c2cccc3ccccc23)n1`, the MIC (usually the lowest concentration that inhibits growth of the organism) in assay [1] is 25 µg/mL (≈ 73 µM); in assay [2], 14.3 µg/mL (≈ 41.7 µM); in assay [3], 25 µg/mL (≈ 73 µM); in assay [4], 18.2 µg/mL (≈ 53.2 µM); in assay [5], 29.1 µg/mL (≈ 85 µM); in assay [6], 19.5 µg/mL (≈ 57 µM).
On to `CC1(C)S[C@@H]2[C@H](NC(=O)[C@H](N)c3ccccc3)C(=O)N2[C@H]1C(=O)O` [AMPICILLIN], for which the MIC in assay [2] is 1.8 µg/mL (≈ 5.15 µM); in assay [4] it was 1.8 µg/mL (≈ 5.15 µM); in assay [5] it was 1 µg/mL (≈ 2.86 µM); in assay [6], 1.65 µg/mL (≈ 4.72 µM).
For the molecule `Nc1nc(-c2ccc(F)cc2)cc(-c2cccc3ccccc23)n1`, the MIC in assay [1] amounted to 2.2 µg/mL (≈ 6.98 µM); in assay [2], 2.55 µg/mL (≈ 8.09 µM); in assay [3] it was 5.9 µg/mL (≈ 18.7 µM); in assay [4] it was 5.45 µg/mL (≈ 17.3 µM); in assay [5], 7.3 µg/mL (≈ 23.1 µM); in assay [6] it was 8.1 µg/mL (≈ 25.7 µM).
With `Nc1nc(-c2ccc(Cl)cc2)cc(-c2cccc3ccccc23)n1`, the MIC in assay [1] is 2.8 µg/mL (≈ 8.44 µM); in assay [2] it was 19.8 µg/mL (≈ 59.7 µM); in assay [3], 5.55 µg/mL (≈ 16.7 µM); in assay [4] it was 21.9 µg/mL (≈ 66 µM); in assay [5] it was 12.3 µg/mL (≈ 37.1 µM); in assay [6], 13.5 µg/mL (≈ 40.7 µM).
On to `Clc1ccc(COC(Cn2ccnc2)c2ccc(Cl)cc2Cl)c(Cl)c1` (stereo not given) [MICONAZOLE], for which the MIC in assay [1] and in assay [3] was 0.2 µg/mL (≈ 0.481 µM) each time.
`COc1ccccc1-c1cc(-c2cccc3ccccc23)nc(N)n1`: the minimum inhibitory concentration (MIC) was 25 µg/mL (≈ 76.4 µM) in assay [1]; 8.22 µg/mL (≈ 25.1 µM) in assay [2]; 25 µg/mL (≈ 76.4 µM) in assay [3]; 9.18 µg/mL (≈ 28 µM) in assay [4]; greater than 60 µg/mL in assay [5]; 36 µg/mL (≈ 110 µM) in assay [6].
For `Nc1nc(-c2cccc(Cl)c2)cc(-c2cccc3ccccc23)n1`, the MIC in assay [1] turned out to be 25 µg/mL (≈ 75.3 µM); in assay [2], 6.38 µg/mL (≈ 19.2 µM); in assay [3] it was 25 µg/mL (≈ 75.3 µM); in assay [4], 7.42 µg/mL (≈ 22.4 µM); in assay [5], 39 µg/mL (≈ 118 µM); in assay [6], 41 µg/mL (≈ 124 µM).
Consider `Nc1nc(-c2ccccc2Cl)cc(-c2cccc3ccccc23)n1`, for which the MIC in assay [1] was 25 µg/mL (≈ 75.3 µM); in assay [2], 5.38 µg/mL (≈ 16.2 µM); in assay [3], 25 µg/mL (≈ 75.3 µM); in assay [4] it was 6.4 µg/mL (≈ 19.3 µM); in assay [5], 40 µg/mL (≈ 121 µM); in assay [6], greater than 60 µg/mL.
As to `Nc1nc(-c2ccccc2)cc(-c2cccc3ccccc23)n1`, the MIC in assay [1] was 25 µg/mL (≈ 84.1 µM); in assay [2], 5.5 µg/mL (≈ 18.5 µM); in assay [3] it was 25 µg/mL (≈ 84.1 µM); in assay [4] it was 6.59 µg/mL (≈ 22.2 µM); in assay [5], greater than 60 µg/mL; in assay [6], 42 µg/mL (≈ 141 µM).
Consider `COc1ccc(-c2cc(-c3cccc4ccccc34)nc(N)n2)cc1`, for which the minimum inhibitory concentration (MIC) in assay [1] was 25 µg/mL (≈ 76.4 µM); in assay [2], 9.31 µg/mL (≈ 28.4 µM); in assay [3], 25 µg/mL (≈ 76.4 µM); in assay [4] it was 10.2 µg/mL (≈ 31.2 µM); in assay [5], greater than 60 µg/mL; in assay [6] it was greater than 60 µg/mL.
Regarding `Nc1nc(-c2ccc([N+](=O)[O-])cc2)cc(-c2cccc3ccccc23)n1`, the MIC in assay [1] was found to be 25 µg/mL (≈ 73 µM); in assay [2], 15.3 µg/mL (≈ 44.8 µM); in assay [3], 25 µg/mL (≈ 73 µM); in assay [4], 11.9 µg/mL (≈ 34.8 µM); in assay [5], 25.6 µg/mL (≈ 74.9 µM); in assay [6], 16.6 µg/mL (≈ 48.6 µM).

The values are drawn from ChEMBL document CHEMBL1143781, “Synthesis, in vitro antibacterial and antifungal evaluations of 2-amino-4-(1-naphthyl)-6-arylpyrimidines” (2007).
